In ChEMBL document CHEMBL1821693, “A novel 3-arylethynyl-substituted pyrido[2,3,-b]pyrazine derivatives and pharmacophore model as Wnt2/β-catenin pathway inhibitors in non-small-cell lung cancer cell lines” (Bioorg Med Chem, 2011):
Activity calls are given as the source filed them. The rule behind the calls is not given here.

Legend:
A549 [1] = assay: Inhibition of cytosolic beta-catenin expression in human A549 cells at cytotoxicity IC50 by Western blot analysis; format: functional, cell-based
A549 [2] = assay: Inhibition of nucleus beta-catenin expression in human A549 cells at cytotoxicity IC50 by Western blot analysis; format: functional, cell-based
A549 [3] = assay: Cytotoxicity against human A549 cells expressing Wnt2 after 24 to 72 hrs by MTS assay; format: functional, cell-based
Summary of the method: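 Wnt2-overexpressing A549 cells (stable pUSEampWnt2, G418 selection) in RPMI-1640 with 10% FBS. Seeded at 8 × 10^3 cells/well and allowed ~24 h to attach. Exposed to a range of concentrations. Viability measured 24 h after treatment by MTS (30 min at 37 °C, A490); IC50 derived.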

A549 [4] = assay: Inhibition of total beta-catenin expression in human A549 whole cell extract at cytotoxicity IC50 by Western blot analysis; format: functional, cell-based
[5] = Inhibition of Wnt2/beta-catenin signaling pathway in human A549 cells assessed as inhibition of Tcf/Lef transcriptional activity at cell proliferation IC50 after 24 hrs by dual luciferase reporter gene assay; format: cell-based; conditions: dose or concentration not given here
Summary of the method: (§1)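 A549/Wnt2 cells co-transfected by lipofection with pSuper-Topflash (eight TCF sites driving firefly luciferase) or mutant pSuperFopflash, plus pRL-TK renilla for normalization. Compounds added at 37 °C for 24 h. Lysates read by dual-luciferase assay. Firefly/renilla ratio reported as mean ± SEM of triplicates, relative to non-treated cells.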

A549 [6] = assay: Inhibition of cyclin D1 mRNA expression in human A549 cells expressing Wnt2 after 24 hrs by RT-PCR analysis; format: functional, cell-based
A549 [7] = assay: Antiproliferative activity against human A549 cells expressing Wnt2 after 72 hrs by MTS assay; format: functional, cell-based; conditions: for IC50: A549, 72 h
Summary of the method: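 A549 cells stably transfected with pUSEampWnt2 (G418-selected), grown in RPMI-1640 with 10% FBS at 37 °C, 5% CO2. Seeded at 3 × 10^3 cells/well and allowed to attach ~24 h. Treated with a range of concentrations.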

[8] = Inhibition of Wnt2/beta-catenin signaling pathway in human A549 cells assessed as inhibition of Tcf/Lef transcriptional activity after 24 hrs by dual luciferase reporter gene assay; format: cell-based; conditions: A549, 24 h; summary of the method: as §1
A549 [9] = assay: Ratio of IC50 for antiproliferative activity against human A549 cells to IC50 for cytotoxicity against human A549 cells; format: functional
Summary of the method: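 Ratio of two MTS IC50s in A549/Wnt2 cells. Proliferation: 3 × 10^3 cells/well, read at 72 h. Cytotoxicity: 8 × 10^3 cells/well, read 24 h after treatment.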

| IC50 (A549 [7]) [nM] | IC50 [8] [nM] | SMILES | inhibition (A549 [1]) | inhibition (A549 [2]) | IC50 (A549 [3]) [nM] | inhibition (A549 [4]) | inhibition [5] [%] | inhibition (A549 [6]) | inhibition (A549 [7]) | Ratio IC50 (A549 [9]) |
| --- | --- | --- | --- | --- | --- | --- | --- | --- | --- | --- |
| – | – | C(#Cc1nc2ncccc2nc1OCCN1CCCC1)c1ccccc1 | Active | Active | 720 | Active | 30 | – | – | – |
| – | – | CC(C)N(CCOc1nc2cccnc2nc1C#Cc1cccc(F)c1)C(C)C | Active | Active | 2890 | Active | 50 | Active | – | – |
| – | – | Fc1cccc(C#Cc2nc3ncccc3nc2OCCN2CCCC2)c1 | Active | Active | 2450 | Active | 30 | – | – | – |
| – | – | COc1cc(C#Cc2nc3ncccc3nc2OCCCN(C)C)cc(OC)c1 | Active | Active | 380 | Active | 30 | – | – | – |
| 43 | 120 | C(#Cc1nc2ncccc2nc1OCCc1ccccn1)c1ccccc1 | Active | Active | 200 | Active | 50 | Active | Dose-dependent effect | – |
| 535 | – | CN(C)CCOc1nc2cccnc2nc1C#Cc1cccc(F)c1 | Active | Active | 1940 | Active | 30 | Active | Dose-dependent effect | – |
| – | – | CN(C)c1cccc(COc2nc3cccnc3nc2C#Cc2ccccc2)c1 | Active | Active | 1720 | Active | 30 | – | – | – |
| 830 | – | COc1ccc(C#Cc2nc3ncccc3nc2OCCN(C)C)c(C)c1 | Active | Active | 2950 | Active | 30 | – | Dose-dependent effect | – |
| – | – | COc1cccc(C#Cc2nc3ncccc3nc2OCCCN(C)C)c1 | Active | Active | 280 | Active | 30 | – | – | – |
| 208 | – | CCN(CC)CCOc1nc2cccnc2nc1C#Cc1ccc(OC)cc1 | Active | Active | 640 | Active | 50 | Active | Dose-dependent effect | 3.07 |
| – | – | COc1c(C[C@@H](C)OC(=O)Oc2ccc(O)cc2)c2c3c(C[C@@H](C)OC(=O)c4ccccc4)c(OC)c(=O)c4c(O)cc(OC)c(c5c(OC)cc(O)c(c1=O)c52)c43 [CALPHOSTIN C] | – | – | 3200 | – | – | – | – | – |
| – | – | CN1CCCC(Oc2nc3cccnc3nc2C#Cc2ccccc2)C1 (stereo unspecified) | Active | Active | 720 | Active | 30 | – | – | – |
| – | 758 | CN(C)CCOc1nc2ccccc2nc1C#Cc1ccccc1 | – | – | – | – | – | – | – | – |
| – | – | COc1cccc(C#Cc2nc3ncccc3nc2Cl)c1 | Active | Active | 4000 | Active | 50 | – | – | – |
| – | – | Cc1ccc(C#Cc2nc3ncccc3nc2OC(C)CN(C)C)cc1 (stereo unspecified) | Active | Active | 1900 | Active | 30 | – | – | – |
